Active and inactive are the calls of the source. No cut-off for these calls is given here.

Experimental findings from ChEMBL document CHEMBL1799916, “Novel 3,5-bis(bromohydroxybenzylidene)piperidin-4-ones as coactivator-associated arginine methyltransferase 1 inhibitors: enzyme selectivity and cellular activity” (J Med Chem, 2011) are described below.

In test [1] the target is Histone-lysine N-methyltransferase, H3 lysine-79 specific (Homo sapiens) (UniProt Q8TEK3). Description: Inhibition of DOTL1-mediated methylation of nucleosome at 100 uM after 90 mins by scintillation counting in presence of S-adenosyl-l-[methyl-3H]methionine. The method, boiled down:
(§1)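 Compound at 100 μM with 0.1–0.2 μM recombinant enzyme and 0.5–1.5 μM substrate in PBS pH 7.4 containing [³H]AdoMet. Incubated 30 °C for 90 min, then SDS-PAGE, PVDF transfer and overnight film fluorography. Ponceau-stained substrate bands cut out and dpm counted by liquid scintillation.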

The target in test [2] is T1, Histone-lysine N-methyltransferase SETD7 (Homo sapiens) (UniProt Q8WTS6).
T1 sequence (whole entry): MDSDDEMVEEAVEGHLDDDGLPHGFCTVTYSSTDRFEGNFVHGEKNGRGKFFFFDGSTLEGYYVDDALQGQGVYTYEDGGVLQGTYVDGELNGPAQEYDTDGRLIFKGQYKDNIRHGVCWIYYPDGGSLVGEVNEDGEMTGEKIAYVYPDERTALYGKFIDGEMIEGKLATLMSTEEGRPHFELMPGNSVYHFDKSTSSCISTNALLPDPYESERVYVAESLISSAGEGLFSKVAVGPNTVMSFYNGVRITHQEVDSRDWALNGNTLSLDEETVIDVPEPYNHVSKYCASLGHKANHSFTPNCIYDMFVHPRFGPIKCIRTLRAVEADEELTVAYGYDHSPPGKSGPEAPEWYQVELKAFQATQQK
Description: Inhibition of SET7-mediated methylation of histone H3 at 100 uM after 90 mins by scintillation counting in presence of S-adenosyl-l-[methyl-3H]methionine. Summed up:
as §1

Test [3] concerns the target Protein arginine N-methyltransferase 1 (Homo sapiens, UniProt Q99873). Description: Inhibition of PRMT1-mediated methylation of NPL3 after 90 mins by scintillation counting in presence of S-adenosyl-l-[methyl-3H]methionine.
In test [4] the target is T2, Histone-lysine N-methyltransferase EHMT2 (Homo sapiens) (UniProt Q96KQ7).
T2 sequence (whole entry): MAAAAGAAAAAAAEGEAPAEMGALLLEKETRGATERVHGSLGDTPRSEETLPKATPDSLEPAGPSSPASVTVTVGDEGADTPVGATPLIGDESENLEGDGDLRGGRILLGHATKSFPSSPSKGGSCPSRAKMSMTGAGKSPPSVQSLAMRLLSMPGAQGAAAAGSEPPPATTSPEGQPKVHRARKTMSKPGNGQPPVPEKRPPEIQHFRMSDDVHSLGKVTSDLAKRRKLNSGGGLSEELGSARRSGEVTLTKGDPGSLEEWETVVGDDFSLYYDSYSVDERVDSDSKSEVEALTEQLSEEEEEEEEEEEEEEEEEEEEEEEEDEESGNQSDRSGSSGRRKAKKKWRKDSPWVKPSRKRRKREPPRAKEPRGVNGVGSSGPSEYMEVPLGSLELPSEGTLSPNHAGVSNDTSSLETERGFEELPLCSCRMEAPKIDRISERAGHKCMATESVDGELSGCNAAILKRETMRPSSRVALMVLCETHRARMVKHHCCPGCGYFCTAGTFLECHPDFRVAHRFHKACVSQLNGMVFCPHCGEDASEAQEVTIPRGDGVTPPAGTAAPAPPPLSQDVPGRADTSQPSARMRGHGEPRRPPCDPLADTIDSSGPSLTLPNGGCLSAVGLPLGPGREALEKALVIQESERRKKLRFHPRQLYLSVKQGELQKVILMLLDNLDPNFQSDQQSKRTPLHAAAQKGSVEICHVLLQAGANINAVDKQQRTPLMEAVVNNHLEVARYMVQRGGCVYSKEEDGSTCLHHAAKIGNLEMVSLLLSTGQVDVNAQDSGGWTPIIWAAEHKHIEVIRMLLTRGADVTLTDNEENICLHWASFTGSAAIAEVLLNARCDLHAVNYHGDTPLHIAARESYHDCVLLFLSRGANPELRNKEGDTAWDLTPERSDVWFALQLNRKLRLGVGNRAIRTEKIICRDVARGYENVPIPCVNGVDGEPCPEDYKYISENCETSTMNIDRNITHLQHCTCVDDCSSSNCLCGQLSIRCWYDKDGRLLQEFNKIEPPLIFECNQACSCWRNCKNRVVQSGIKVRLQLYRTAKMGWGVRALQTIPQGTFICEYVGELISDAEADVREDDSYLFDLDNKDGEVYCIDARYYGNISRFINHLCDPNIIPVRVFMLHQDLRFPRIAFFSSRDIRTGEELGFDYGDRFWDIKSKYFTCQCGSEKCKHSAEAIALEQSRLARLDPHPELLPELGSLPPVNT
Description: Inhibition of G9a-mediated methylation of histone H3 at 100 uM after 90 mins by scintillation counting in presence of S-adenosyl-l-[methyl-3H]methionine. Summed up: as §1

Test [5] concerns the target Protein arginine N-methyltransferase 3 (Homo sapiens) (UniProt O60678). Description: Inhibition of PRMT3-mediated methylation of ribosome protein rpS223 at 100 uM after 90 mins by scintillation counting in presence of S-adenosyl-l-[methyl-3H]methionine. Summed up:
as §1

Test [6] addresses T3, Histone-arginine methyltransferase CARM1 (Homo sapiens, UniProt Q86X55).
T3 sequence (Q86X55 whole entry): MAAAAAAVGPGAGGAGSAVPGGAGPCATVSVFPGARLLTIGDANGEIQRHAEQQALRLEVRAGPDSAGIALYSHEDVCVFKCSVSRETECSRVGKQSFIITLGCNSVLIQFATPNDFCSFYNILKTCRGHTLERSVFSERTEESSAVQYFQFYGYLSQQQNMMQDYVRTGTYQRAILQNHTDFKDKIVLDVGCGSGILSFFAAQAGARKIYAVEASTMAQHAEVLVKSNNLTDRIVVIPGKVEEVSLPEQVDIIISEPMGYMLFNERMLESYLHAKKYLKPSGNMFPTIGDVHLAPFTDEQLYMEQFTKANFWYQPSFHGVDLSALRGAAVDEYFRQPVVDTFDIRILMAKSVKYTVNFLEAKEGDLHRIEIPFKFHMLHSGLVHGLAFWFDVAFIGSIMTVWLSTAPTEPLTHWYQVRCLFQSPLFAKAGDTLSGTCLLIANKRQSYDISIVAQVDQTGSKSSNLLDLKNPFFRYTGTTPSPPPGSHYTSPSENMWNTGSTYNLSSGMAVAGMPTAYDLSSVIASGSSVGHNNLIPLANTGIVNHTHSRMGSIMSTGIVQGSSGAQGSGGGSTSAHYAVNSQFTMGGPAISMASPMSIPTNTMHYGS
Put plainly: Inhibition of CARM1-mediated methylation of PABP1 after 90 mins by scintillation counting in presence of S-adenosyl-l-[methyl-3H]methionine.

Test [7] addresses T4, Histone-arginine methyltransferase CARM1 (Homo sapiens) (UniProt Q86X55).
T4 sequence (whole entry): T3 sequence (Q86X55 whole entry)
Put plainly: Inhibition of CARM1-mediated methylation of SMB at 100 uM after 90 mins by scintillation counting in presence of S-adenosyl-l-[methyl-3H]methionine. Summed up:
as §1

The target of test [8] is Protein arginine N-methyltransferase 5 (Homo sapiens) (UniProt O14744). Description: Inhibition of PRMT5-mediated methylation of histone H4 at 100 uM after 90 mins by scintillation counting in presence of S-adenosyl-l-[methyl-3H]methionine. Summed up:
as §1

Sequence of Histone-lysine N-methyltransferase, H3 lysine-79 specific (Homo sapiens) (Q8TEK3 whole entry, looked up): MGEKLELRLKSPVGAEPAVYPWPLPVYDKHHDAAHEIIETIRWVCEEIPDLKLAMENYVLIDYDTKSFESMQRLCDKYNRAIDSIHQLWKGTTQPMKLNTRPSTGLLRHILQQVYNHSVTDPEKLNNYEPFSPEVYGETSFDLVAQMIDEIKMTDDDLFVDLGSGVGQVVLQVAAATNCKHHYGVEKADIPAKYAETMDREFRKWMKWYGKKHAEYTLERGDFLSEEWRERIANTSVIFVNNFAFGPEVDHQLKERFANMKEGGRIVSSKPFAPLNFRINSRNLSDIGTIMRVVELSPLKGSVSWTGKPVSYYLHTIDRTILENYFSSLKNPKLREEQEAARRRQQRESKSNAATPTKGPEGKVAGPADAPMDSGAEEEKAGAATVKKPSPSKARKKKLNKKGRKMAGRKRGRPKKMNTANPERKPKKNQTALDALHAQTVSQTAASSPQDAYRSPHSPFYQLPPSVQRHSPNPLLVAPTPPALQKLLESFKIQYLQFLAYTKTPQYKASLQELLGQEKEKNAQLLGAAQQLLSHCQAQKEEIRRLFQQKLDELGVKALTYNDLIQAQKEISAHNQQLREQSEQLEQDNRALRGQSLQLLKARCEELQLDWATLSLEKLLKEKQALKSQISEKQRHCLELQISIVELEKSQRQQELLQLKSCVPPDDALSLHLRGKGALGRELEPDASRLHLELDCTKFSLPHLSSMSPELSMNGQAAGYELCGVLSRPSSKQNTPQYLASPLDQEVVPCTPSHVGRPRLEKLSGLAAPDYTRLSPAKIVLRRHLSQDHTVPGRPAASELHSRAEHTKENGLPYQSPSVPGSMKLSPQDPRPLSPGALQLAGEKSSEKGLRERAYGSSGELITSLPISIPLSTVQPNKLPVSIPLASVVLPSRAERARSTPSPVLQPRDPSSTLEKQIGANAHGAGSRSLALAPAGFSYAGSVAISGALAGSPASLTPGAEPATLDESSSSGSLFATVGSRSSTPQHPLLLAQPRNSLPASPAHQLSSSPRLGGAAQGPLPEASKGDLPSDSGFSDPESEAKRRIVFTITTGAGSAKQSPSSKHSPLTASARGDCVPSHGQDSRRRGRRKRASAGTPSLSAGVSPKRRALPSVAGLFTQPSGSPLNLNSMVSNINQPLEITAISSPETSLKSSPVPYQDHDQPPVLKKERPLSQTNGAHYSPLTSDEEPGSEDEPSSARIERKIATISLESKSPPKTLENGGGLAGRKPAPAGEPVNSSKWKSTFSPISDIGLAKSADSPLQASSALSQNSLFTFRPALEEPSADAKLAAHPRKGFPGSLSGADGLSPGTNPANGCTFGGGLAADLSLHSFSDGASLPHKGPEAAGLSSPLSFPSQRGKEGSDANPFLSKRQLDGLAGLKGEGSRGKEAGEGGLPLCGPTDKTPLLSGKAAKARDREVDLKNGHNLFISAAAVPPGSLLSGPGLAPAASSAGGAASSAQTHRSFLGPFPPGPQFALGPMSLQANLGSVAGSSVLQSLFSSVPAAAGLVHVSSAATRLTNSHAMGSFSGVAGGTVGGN
Sequence of Protein arginine N-methyltransferase 1 (Q99873 whole entry): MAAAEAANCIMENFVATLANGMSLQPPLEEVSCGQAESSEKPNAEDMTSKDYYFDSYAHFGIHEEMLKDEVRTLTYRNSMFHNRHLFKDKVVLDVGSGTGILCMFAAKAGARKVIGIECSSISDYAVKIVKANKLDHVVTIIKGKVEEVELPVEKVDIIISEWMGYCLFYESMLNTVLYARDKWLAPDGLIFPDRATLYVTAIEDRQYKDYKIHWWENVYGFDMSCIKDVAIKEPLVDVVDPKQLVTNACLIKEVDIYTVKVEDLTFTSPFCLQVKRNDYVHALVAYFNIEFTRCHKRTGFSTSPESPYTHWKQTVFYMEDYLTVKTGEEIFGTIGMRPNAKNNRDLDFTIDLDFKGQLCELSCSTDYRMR
Sequence of Protein arginine N-methyltransferase 5 (Homo sapiens) (O14744 whole entry): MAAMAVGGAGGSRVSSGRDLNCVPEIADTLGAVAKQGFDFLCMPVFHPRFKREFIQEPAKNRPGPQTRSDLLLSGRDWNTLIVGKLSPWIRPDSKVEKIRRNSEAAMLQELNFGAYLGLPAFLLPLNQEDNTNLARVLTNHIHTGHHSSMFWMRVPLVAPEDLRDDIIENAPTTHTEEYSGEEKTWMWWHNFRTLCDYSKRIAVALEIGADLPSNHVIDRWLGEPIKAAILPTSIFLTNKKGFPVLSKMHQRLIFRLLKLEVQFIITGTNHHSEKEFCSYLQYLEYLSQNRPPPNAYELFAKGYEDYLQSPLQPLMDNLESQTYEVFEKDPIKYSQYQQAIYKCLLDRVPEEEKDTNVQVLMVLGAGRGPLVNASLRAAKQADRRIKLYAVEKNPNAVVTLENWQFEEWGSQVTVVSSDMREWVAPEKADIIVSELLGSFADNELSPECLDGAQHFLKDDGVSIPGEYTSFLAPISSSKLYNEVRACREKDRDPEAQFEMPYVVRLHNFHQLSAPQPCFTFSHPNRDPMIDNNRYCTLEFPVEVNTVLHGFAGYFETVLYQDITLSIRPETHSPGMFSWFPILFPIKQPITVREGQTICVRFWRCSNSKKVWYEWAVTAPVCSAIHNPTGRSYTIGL
Sequence of Protein arginine N-methyltransferase 3 (Homo sapiens) (O60678 2-531 limits assumed): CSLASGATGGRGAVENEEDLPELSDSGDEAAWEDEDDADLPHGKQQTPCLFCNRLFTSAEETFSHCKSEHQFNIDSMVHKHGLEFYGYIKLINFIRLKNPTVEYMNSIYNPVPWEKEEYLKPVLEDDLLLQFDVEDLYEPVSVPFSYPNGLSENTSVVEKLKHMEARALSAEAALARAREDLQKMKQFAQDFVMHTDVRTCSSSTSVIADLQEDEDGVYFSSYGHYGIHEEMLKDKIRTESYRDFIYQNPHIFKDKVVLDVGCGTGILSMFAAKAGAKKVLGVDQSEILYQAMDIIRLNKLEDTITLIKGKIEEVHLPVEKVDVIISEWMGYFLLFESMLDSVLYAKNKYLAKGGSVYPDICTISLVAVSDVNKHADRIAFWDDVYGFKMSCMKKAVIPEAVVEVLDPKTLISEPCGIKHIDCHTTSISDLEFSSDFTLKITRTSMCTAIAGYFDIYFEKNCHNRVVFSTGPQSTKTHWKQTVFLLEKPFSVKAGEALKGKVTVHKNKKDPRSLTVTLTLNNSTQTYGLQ

For orientation: IC50 means the point on the concentration scale where inhibition reaches its midpoint. As for `O=C1/C(=C/c2ccc(O)c(Br)c2)CN(Cc2ccccc2)C/C1=C\c1ccc(O)c(Br)c1`, the inhibition entry in test [1], in test [2] and in test [4] was “inactive” in each case. Besides, the IC50 is over 667 µM in test [3] and 8.6 µM in test [6]. Further, the inhibition entry in test [5] and in test [7] was “Active” each time.

In the case of `O=C1/C(=C/c2ccc(O)c(Br)c2)CN(Cc2cccc(Cl)c2)C/C1=C\c1ccc(O)c(Br)c1`, the inhibition entry in test [8], in test [5] and in test [7] was “Active” throughout. For the same molecule, the inhibition entry in test [1], in test [2] and in test [4] was “inactive” each time. Further, the IC50 in test [3] was over 667 µM; in test [6] it was 8.1 µM.

Turning to `O=C1/C(=C/c2ccc(O)c(Br)c2)CN(CC(=O)c2ccccc2)C/C1=C\c1ccc(O)c(Br)c1`, the inhibition entry in test [8] and in test [7] was “Active” in each case. Further, the inhibition result in test [1], in test [2] and in test [4] was “inactive” in each case. Besides, the IC50 is over 667 µM in test [3] and 14.4 µM in test [6].
